One molecule from article PMC12393906 (Molecular Therapy, 2025) can be followed below.

In series [1] the test system is mouse platelets. In words: Platelet aggregation assay and ATP secretion. Type of series: cell-based. Summed up: (§1)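 Washed mouse platelets (WT control, C57BL/6 or Ero1α/β-null) were pretreated 20 min at 37°C with 0.1% DMSO vehicle or test compound. After agonist addition, aggregation and ATP secretion were recorded together in a lumi-aggregometer at 37°C with stirring at 1,000 rpm.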

For series [2], the system named is human platelets. In words: Platelet aggregation assay and ATP secretion. In kind it is cell-based. Conditions: 1 μM; 0.015 U/ml thrombin or 0.05 µg/ml CRP. Summed up:
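Washed human platelets, isolated from ACD blood with PGE1 washes and resuspended in HEPES-Tyrode, were pretreated 20 min at 37°C with 0.1% DMSO vehicle or test compound. After agonist addition, aggregation and ATP secretion were recorded in a lumi-aggregometer at 37°C, stirring at 1,000 rpm.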

Series [3] deals with mouse platelets. Put plainly: Serotonin secretion. Conditions: 2.5 or 5 μM. In kind it is cell-based.
Series [4] relates to mouse platelets. Put plainly: CCL5/RANTES in platelet releasates. Type of series: cell-based. The procedure, abridged: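 Washed mouse platelets (5 × 10^8 cells/mL) were pretreated 20 min at 37°C with 0.1% DMSO vehicle or test compound. They were then stimulated 10 min with 0.01 U/mL thrombin or 0.05 μg/mL CRP. CCL5/RANTES in the collected supernatant was quantified by ELISA.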

Series [5] relates to mouse blood. Put plainly: Flow chamber assay on collagen-coated surfaces under arterial shear. Type of series: cell-based. Conditions: 5 μM, 50 dyne/cm^2. The procedure, abridged:
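Plates were coated with fibrillar type 1 collagen (100 μg/mL, 1 h, 37°C) and washed with PBS/0.05% BSA. ACD-anticoagulated blood was treated 15 min at 37°C with 0.1% DMSO vehicle or 5 μM test compound, then labelled with 1 μM DiOC6 for 5 min. After adding 6 mM CaCl2 and 3 mM MgCl2, blood was perfused at 50 dyne/cm2 (mouse blood: 2 min). Surface coverage and thrombus volume were measured by epifluorescence.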

The subject of series [6] is human platelets. Put plainly: Ca2+ mobilization. Type of series: cell-based. (A change in cytosolic calcium serves as a functional read-out for many receptors and channels.)
Series [7] deals with Ero1α/β-null platelets. Type of series: cell-based, mouse. The procedure, abridged:
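Washed mouse platelets (2 × 10^8/mL in HEPES-Tyrode; C57BL/6 or Ero1α/β-null) were pretreated 20 min at 37°C with 0.1% DMSO vehicle or test compound. Agonist was added for 5 min at 37°C. Cells were stained 15 min with labelled anti-P-selectin or JON/A (activated αIIbβ3) and read by flow cytometry as geometric mean fluorescence intensity.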

Series [8] deals with Ero1α/β-null platelets. In words: Platelet aggregation and ATP secretion in knockout platelets. In kind it is cell-based, mouse. Summed up:
as §1

The subject of series [9] is C57BL/6 mice. In words: Complete blood counts after intravenous injection. In kind it is in vivo, mouse. Conditions: iv 0.3 μg/g BW; 10 min and 8 h after injection.
In series [10] the test system is C57BL/6 mice. In words: Tail bleeding time and hemoglobin content. The note with it: iv 0.3 μg/g BW. Type of series: in vivo, mouse.
[11] abbreviates: 1 or 2.5 μM, 0.015 U/mL thrombin or 0.05 μg/mL CRP.

As for `O=C(O)c1cc(N2N=C(C(F)(F)F)/C(=C/c3ccc(-c4ccccc4)o3)C2=O)ccc1Cl` [EN460], the ATP secretion result in series [1] (1 μM, 0.5 µM U46619) is recorded as “without affecting ATP secretion”; in series [1] (setting [11]) it was “had no effect on ATP secretion”; in [8] (2.5 μM, 0.015 U/mL thrombin) it was “not ATP secretion”. Besides, the platelet aggregation entry is recorded as “completely inhibited U46619-induced platelet aggregation” in series [1] (1 μM, 0.5 µM U46619) and “significantly inhibited aggregation” in series [1] (setting [11]). The “platelet aggregation and ATP secretion” value was “abolished both responses” in [1] (5 μM, 0.5 µM U46619); “markedly inhibited platelet aggregation and ATP secretion” in [1] (5 μM, 0.015 U/mL thrombin or 0.05 μg/mL CRP); “also inhibited platelet aggregation and ATP secretion” in [1] (1-5 µM, 0.5 µM A23187); “significantly inhibited both responses” in series [1] (1-5 µM, high concentration of thrombin (0.1 U/ml)); “significantly inhibited both responses” in series [1] (2.5 or 5 μM, high concentration of CRP (0.2 µg/ml)); “had no effect” in series [2]. In addition, the “serotonin secretion from resting platelets” value in series [3] (no agonist) is given as “enhanced serotonin secretion from resting platelets”. Besides, the “serotonin secretion from activated platelets” value in series [3] (thrombin or CRP) is “either enhancing or inhibiting secretion”. For the same molecule, in series [4] (5 μM), the “CCL5 secretion in resting and activated platelets” value is recorded as “appeared to increase CCL5 secretion”. Besides, the “CCL5 secretion from activated platelets” value in series [4] (various concentrations (1-5 μM), thrombin) is “inhibits CCL5 secretion”. Also, in series [5], the “surface coverage and volume of platelet thrombi” value is listed as “significantly reduced”. Besides, the “thrombin-induced Ca2+ influx” value in series [6] (0.5 μM) is given as “reduced thrombin-induced Ca^2+ influx”. In series [6] (2 or 5 μM, activated human platelets), the “Ca2+ release and influx” value was “significantly inhibited both Ca^2+ release and influx”. The “P-selectin exposure and αIIbβ3 integrin activation in resting platelets” value in series [7] (M6766 5 μM, EN460 2.5 μM, no agonist) is “appeared to increase the levels of these surface markers”. Also, the “agonist-induced P-selectin exposure and αIIbβ3 integrin activation” value in series [7] (various concentrations, 0.01 U/mL thrombin, 0.025 μg/mL CRP) is given as “significantly reduced”. In series [8] (2.5 μM, 0.015 U/mL thrombin), the thrombin-induced aggregation entry is given as “markedly inhibited thrombin-induced aggregation”. Moreover, in series [8] (5 μM, 0.015 U/ml thrombin), the “thrombin-stimulated aggregation and ATP secretion” value is reported as “significantly inhibited both responses”. Further, in series [9], the “complete blood counts (CBCs)” value is “did not alter CBCs”. In addition, the “tail bleeding times and blood loss” value in series [10] was “did not prolong tail bleeding times or increase blood loss”.
